# Screening data (PubChem BioAssay)
# Compounds with a hit are over-represented: about 3.5% of the library has one in this group of screens.
# PGC1a acetyl inh: inhibitors of PGC1a acetylation signal, primary screen, cell-based, U2OS, AlphaScreen, inhibitor mode; AID 651687, 2012; 350,000 tested, 0.17% active; inhibition, % at 15.6 µM; AlphaScreen anti-acetyl-lysine; with virally co-expressed GCN5 acetyltransferase;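 active = every replicate shows inhibition of at least 40%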;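 note: 0% = neutral control wells and 100% = positive control wells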
# Cneo AK release: Cryptococcus neoformans cell lysis inducers, primary screen, AK release luminescence, single concentration | lysis activity, % at 15 µM | C. neoformans lysis, adenylate kinase release luminescence, 4 h; normalised: neutral wells 0, clomiphene wells 100 | 360,000 tested, 0.2% active | AID 651654, 2012;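 active = mean lysis activity across replicates of at least 80%, whatever share of replicates individually reach that level; inactive = mean lysis activity below 80%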
#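 Test system: log-phase Cryptococcus neoformans yeast cells; Quantity: yeast cell density of 5 × 10^6 cells/mL; Buffer or medium: YPD; Doses: single compound concentration per well; Timing: 4 h at 37 °C static, read 1 h later; Measured by: AK luminescence; Read-out basis: lysis from increased AK signal; Control set: Clomiphene as positive control.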
# FGF22 binding: binders of human FGF22 protein, primary screen, FGF22 synaptogenesis inhibitor project, biophysical, thermal shift, single point | Fibroblast growth factor 22 (Homo sapiens), Q9HCT0 | activity (Tm shift, normalised), % at 9.99 µM | AID 651658, 2012 | recombinant FGF22 thermal shift, SYPRO orange fluorescence; percent of sucrose octasulfate shift, DMSO zero | 340,000 tested, 1.5% active;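 active = mean Tm shift, scaled 0 neutral to 100 positive control, at about 1.3% or above, every replicate too, limit read from the data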
# ERAP1 HTS inh: human ERAP1 aminopeptidase inhibitors, primary screen, biochemical, single point, plate reader | Endoplasmic reticulum aminopeptidase 1 (Homo sapiens), Q9NZ08 | recombinant ERAP1, Leu-AMC fluorescence, 60 min | inhibition, % at 10.7 µM | 340,000 tested, 0.15% active | AID 652197, 2013;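 active = mean replicate inhibition of at least 30%, or all replicates individually reaching that 30% level; inactive = mean below 30% and not every replicate reaching it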;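 note: 0% = neutral control wells and 100% = L-leucinethiol positive control wells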
# Target sequence (Q9NZ08 whole entry, looked up): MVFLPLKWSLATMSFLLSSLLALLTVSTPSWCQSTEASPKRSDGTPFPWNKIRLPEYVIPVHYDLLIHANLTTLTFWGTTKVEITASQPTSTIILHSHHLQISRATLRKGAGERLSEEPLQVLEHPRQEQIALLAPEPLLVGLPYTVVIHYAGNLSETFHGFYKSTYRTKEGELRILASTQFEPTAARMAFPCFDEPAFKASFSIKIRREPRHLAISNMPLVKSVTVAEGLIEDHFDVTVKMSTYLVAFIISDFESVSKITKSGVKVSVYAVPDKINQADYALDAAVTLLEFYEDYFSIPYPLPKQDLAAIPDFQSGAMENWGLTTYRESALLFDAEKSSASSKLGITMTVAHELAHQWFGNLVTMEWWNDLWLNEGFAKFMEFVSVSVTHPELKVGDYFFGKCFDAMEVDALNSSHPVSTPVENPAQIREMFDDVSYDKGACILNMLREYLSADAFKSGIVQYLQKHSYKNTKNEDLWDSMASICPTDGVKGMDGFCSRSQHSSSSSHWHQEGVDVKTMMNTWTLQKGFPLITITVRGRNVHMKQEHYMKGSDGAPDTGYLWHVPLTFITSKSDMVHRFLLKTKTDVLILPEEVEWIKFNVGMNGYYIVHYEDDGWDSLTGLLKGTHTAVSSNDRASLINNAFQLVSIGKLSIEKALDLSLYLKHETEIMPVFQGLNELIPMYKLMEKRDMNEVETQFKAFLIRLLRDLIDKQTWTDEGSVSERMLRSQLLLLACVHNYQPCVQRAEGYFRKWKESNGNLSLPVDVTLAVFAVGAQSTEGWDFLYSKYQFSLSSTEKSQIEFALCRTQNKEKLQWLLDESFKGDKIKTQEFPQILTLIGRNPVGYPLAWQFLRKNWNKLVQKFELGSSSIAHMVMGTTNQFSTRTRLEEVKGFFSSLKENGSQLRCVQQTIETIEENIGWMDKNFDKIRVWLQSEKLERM
# rRNA inh HTS: reduced GFP signal of wild-type E. coli, primary screen, bacterial rRNA inhibitor project, GFP/RFP fluorescence, OD600, single point; 350,000 tested, 1.6% active; E. coli WT GFP vs humanized-ribosome RFP mutants, 24 h; active compounds read low; DMSO median 0, no signal -100; GFP signal change (wild-type ribosome), % (no concentration beside the values);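 active = significant combined selectivity score with lowered wild-type GFP, culture density cut under 30%, mutant RFP and density less affected; inactive = any of these conditions unmet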
# Env fusion inh: inhibitors of HIV-1 Env-driven cell-cell fusion, primary screen, HeLa-JRFL effector, CEM21 target cells, luciferase | inhibition, % at 12.3 µM | 360,000 tested, 1.1% active | AID 651610, 2012;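 active = mean replicate inhibition score of at least 50 and every replicate individually at or above 50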;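 note: 0% = plate neutral controls and 100% = maraviroc near 300 nM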
# The depositor's hits bear a star; nt = not tested or not shown; [ ] = remark or other dose.
SMILES,PGC1a acetyl inh,Cneo AK release,FGF22 binding,ERAP1 HTS inh,rRNA inh HTS,Env fusion inh
O=C(N/N=C1/CCCc2ccccc21)c1cc([N+](=O)[O-])cc([N+](=O)[O-])c1,nt,nt,43*,3,3,-1
CC(C)(C)C1CCC(C(=O)Nc2ccc(N3CCOCC3)cc2N2CCOCC2)CC1 (stereo not given),3,0,0,-2,-20*,-12
CC(C)NC(=O)C1(C)CN(S(C)(=O)=O)CC(=O)N1CCc1ccccc1F (stereo not given),nt,nt,0,-1,nt,-12
Cc1ccc(C)c(-c2ccc(=O)n(Cc3c(F)cccc3Cl)n2)c1,-1,-3,0,-2,-42,26
CCOC(=O)c1ccc(N2C(=O)CC(N3CCC(O)(c4ccc(Br)cc4)CC3)C2=O)cc1 (stereo not given),47*,nt,nt,nt,nt,nt
COc1ccc2c(c1)c(=O)oc1c(C)c(OCC(=O)N3CCc4ccccc4C3)ccc12,10,1,nt,nt,nt,nt
COc1ccc(-c2cc(C(=O)NN)[nH]n2)cc1,nt,nt,0,1,-3,-40
Clc1ccccc1C=NNc1ccccn1,7,10,0,-5,3,-33
Cc1ccc(CSCC(=O)Nc2ccc3c(c2)OCO3)cc1,-8,1,nt,4,-30*,12
NC(=O)c1ccsc1NC(=O)c1ccc(N2CCCC2=O)cc1,nt,nt,43*,1,0,-50
CCN(C[C@H]1N[C@@](CC)(C(=O)OC)[C@H]2C(=O)N(Cc3ccccc3)C(=O)[C@@H]12)C(=O)Nc1ccc(Cl)cc1,nt,-2,0,nt,-46,86*
O=C1NC2=C(C(=O)CCC2)C(c2ccccc2)N1 (stereo not given),nt,-1,0,2,4,-3
CC(=O)OC1CC2(C)C(C(C)=O)CCC2C2CCC3=CC(=O)CCC3(C)C12 (stereo not given),8,1,43*,2,-27,19
CCCn1cc(S(=O)(=O)c2ccc(C)cc2)c(=O)c2cc(OC)ccc21,1,-1,0,-2,2,5
Cc1ccc(-n2nnnc2-c2cnn(-c3ccc(F)cc3)c2C(F)(F)F)cc1,nt,2,nt,nt,nt,96*
COCCn1c(SC(C)C(=O)NC2CCCCC2C)nc2ccccc2c1=O (stereo not given),nt,2,0,0,-1,75*
Cc1sc2ncn(CC(=O)Nc3cccc(S(N)(=O)=O)c3)c(=O)c2c1-c1ccccc1,1,3,0,-3,-29*,-15
Cc1cc(N)n(-c2ccc(S(=O)(=O)c3ccc(C(C)C)cc3)cc2)n1,-10,nt,0,-5,-26*,12
COCCn1cnc2c(c1=O)c1nc3ccccc3nc1n2/N=C/c1ccco1,-1,nt,0,-1,1,-1
CC(=NNC(=S)N(Cc1ccccn1)Cc1ccccn1)c1cnccn1,nt,nt,0,2,-16*,18
CC(NC(=O)Cc1ccccc1)c1ccccc1 (stereo not given),nt,-3,0,1,1,4
COc1ccc(OCC(O)COc2ccc(OC)cc2)cc1,0,-2,nt,nt,nt,nt
O=C1/C(=C/c2cccc([N+](=O)[O-])c2)CSc2ccc(Cl)cc21,10,nt,0,nt,7,61*
COc1cccc(CNC(=O)c2cccc(NC(=O)CC3SC(N4CCCCC4)=NC3=O)c2)c1 (stereo not given),nt,2,0,1,0,-359
CSCCC(NC(=O)c1ccccc1)C(=O)NCCCSc1ccccc1 (stereo not given),nt,1,0,-1,-23*,18
SMILES,PGC1a acetyl inh,Cneo AK release,FGF22 binding,ERAP1 HTS inh,rRNA inh HTS,Env fusion inh
O=C(NCCNC(=O)c1cc(OCC(F)(F)F)ccc1OCC(F)(F)F)Nc1cccc(C(F)(F)F)c1,nt,1,nt,nt,nt,84*
O=C(O)/C=C/c1ccc(OCc2cccc(F)c2)cc1,-2,-2,nt,0,-22*,5
O=C(NCC[C@@H]1CC[C@@H](NS(=O)(=O)c2ccccc2F)[C@@H](CO)O1)c1ccc(F)cc1,3,31,0,2,-2,61*[16.7 µM]
Nc1nn2c(-c3ccccc3)cc(=O)[nH]c2c1N=Nc1ccc(Br)cc1,nt,nt,1,-3,-29*,28
CC(=O)Nc1ccc(S(=O)(=O)NCc2ccc(C)n2C)cc1,-20,10,0,2,8,-5
CNC[C@@H]1OCCCC[C@@H](C)Oc2ccc(NC(=O)Nc3ccc(F)cc3)cc2C(=O)N([C@@H](C)CO)C[C@H]1C,-5,nt,nt,nt,5,6[16.7 µM]
CN(C)c1nc(OCCOC(=O)COc2ccc(Cl)cc2Cl)nc(N(C)C)n1,18,0,nt,nt,nt,-73
Cc1c(Cl)cnc(NC(=O)COC(=O)CCC(=O)c2cccs2)c1Cl,nt,nt,43*,-1,-1,-26
C/C(CC1CC(COCC(C)C)OC1=O)=N\NC(N)=S (stereo not given),nt,nt,0,-2,15,nt
C/C(N)=C(/C#N)C(=O)COC(=O)CNS(=O)(=O)c1ccc2ccccc2c1,nt,nt,0,nt,-14,0
Cc1noc(C)c1NC(=O)Nc1ccc2c(c1)CC(=O)N([C@H](C)CO)C[C@H](C)[C@@H](CN(C)C(=O)NC(C)C)O2,-5,-2,-1,nt,6,10[16.7 µM]
Cc1nn(C(C)C(=O)NCc2ccccc2F)c(=O)c2nn(-c3ccccc3)c(C)c12 (stereo not given),-11,4,0,-2,4,-4
C(#CSCc1ccccc1)SCc1ccccc1,1,-2,0,-7,0,-13
O=c1c2cc(F)ccc2sn1-c1ccccc1Cl,nt,-3,0,61*,-51,22
